CFTR F508del cor = correctors of CFTR F508del function in bronchial epithelial cells. activity (quench increase), % at 7.58 µM. 350,000 tested, 0.36% active. CFBE cells, YFP halide quenching; stimulated with forskolin plus potentiator P3; % fluorescence drop versus neutral controls. AID 720511;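 active = mean added fluorescence quench of at least 8% versus neutral control, with both replicates also reaching 8%; inconclusive = only one of the mean or replicate conditions met; inactive = mean below 8% and not both replicates reaching 8%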;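 note: cells transiently co-express mutant CFTR-F508del with the halide-sensitive YFP; corrector assay measuring rescue of mutant channel to the surface after 24 h compound exposure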
S100A4 MyoIIA = S100A4-myosin IIA interaction inhibition | S100A4/TAMRA-MyoIIA peptide fluorescence polarization | inhibition, % at 10.7 µM | P26447 | 360,000 tested, 0.14% active;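 active = mean inhibition of at least 70% across replicates, with every replicate also reaching that level; inconclusive = mean inhibition reaches 70% but some replicates fall short; inactive = mean inhibition below 70%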
Target sequence (P26447 whole entry, looked up): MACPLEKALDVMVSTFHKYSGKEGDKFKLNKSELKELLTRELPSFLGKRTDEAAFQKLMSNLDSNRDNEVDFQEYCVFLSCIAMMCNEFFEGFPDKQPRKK
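Material: S100A4 monomer protein / Buffer or medium: 50 mM HEPES pH 7.2, 10 mM CaCl2, 100 mM KCl / Times: 5 min incubation before reading / Benchmarks: neutral control DMSO, positive control TFP / Reagent: labelled myosin peptide probe, 5 nM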
FGF22 binding = binders of recombinant human FGF22 by thermal shift. Q9HCT0. SYPRO orange fluorescence; percent of sucrose octasulfate shift, DMSO zero. activity (Tm shift, normalised), % at 9.99 µM. 340,000 tested, 1.5% active;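 active = mean Tm shift, scaled 0 neutral to 100 positive control, at about 1.3% or above, every replicate too, limit read from the data; inconclusive = no clear call, values can overlap the other calls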
Target sequence (Q9HCT0 whole entry, looked up): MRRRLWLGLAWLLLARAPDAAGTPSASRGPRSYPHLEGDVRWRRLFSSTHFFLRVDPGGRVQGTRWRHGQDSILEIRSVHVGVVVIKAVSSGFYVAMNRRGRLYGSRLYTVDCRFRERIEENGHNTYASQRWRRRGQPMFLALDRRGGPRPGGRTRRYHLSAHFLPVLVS
dFosB act-1 = mouse delta FosB homodimer activation; P13346; purified delta FosB, TAMRA-CDK5 oligo fluorescence polarization; percent of positive-control signal above neutral wells; activation, % at 25 µM; 340,000 tested, 0.99% active; AID 493131;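 active = mean activation above about 17%, with every replicate also reaching it, limit read from the data, passing the limit was not always enough; inconclusive = only one of the two conditions met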
Target sequence (P13346 whole entry, looked up): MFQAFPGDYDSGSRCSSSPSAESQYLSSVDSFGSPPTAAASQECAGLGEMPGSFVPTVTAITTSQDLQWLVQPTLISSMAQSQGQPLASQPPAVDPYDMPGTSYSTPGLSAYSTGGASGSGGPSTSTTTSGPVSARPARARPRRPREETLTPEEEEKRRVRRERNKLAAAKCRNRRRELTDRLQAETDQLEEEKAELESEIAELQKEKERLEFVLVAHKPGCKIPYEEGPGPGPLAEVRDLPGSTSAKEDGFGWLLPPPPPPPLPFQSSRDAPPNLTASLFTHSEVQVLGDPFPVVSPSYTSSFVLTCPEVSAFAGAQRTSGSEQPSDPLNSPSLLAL
dFosB act-2 = delta FosB (mouse) homodimer activation; shares compounds with dFosB act-1; purified delta FosB, TAMRA-CDK5 oligo fluorescence polarization; normalised: neutral wells 0, positive control 100; activation, % at 24.9 µM; 2,400 tested, under 10 active;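 active = highest replicate activation at or above 34% and every replicate reaching that threshold; inconclusive = meets only one of the two criteria; inactive = meets neither criterion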;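 note: higher polarization means more probe DNA bound by delta FosB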
Of the large screens only hits and unclear results are named; the others gave an inactive call (follow-up assays come after a bar, where shown). A selection: hits, their analogues and other compounds. The true share with any hit is near 2.2%.

Fc1ccc(NC(=S)N/N=C/c2cccc(Br)c2)c(F)c1	dFosB act-1 36 (no result: CFTR F508del cor, FGF22 binding) | dFosB act-2 inactive
Cc1cccc(N2C(=O)c3ccc(C(=O)Nc4ccccn4)cc3C2=O)c1	dFosB act-1 62 | dFosB act-2 inactive
O=C(COC(=O)/C=C/c1cccc([N+](=O)[O-])c1)NCc1ccco1	none
C[C@H](CO)N1C[C@H](C)[C@@H](CN(C)C(=O)C2CC2)Oc2ncc(C#Cc3ccccc3)cc2C1=O	none (no result: dFosB act-1)
CCOC(=O)CSc1nnc(NC(=O)c2ccc3c(c2)OCO3)s1	dFosB act-1 41 | dFosB act-2 inactive
N#C/C(=C(/O)c1ccc([N+](=O)[O-])cc1)c1nc2ccccc2[nH]1	none (no result: dFosB act-1)
O=C(Nc1cccc(F)c1)N1CC(=O)N2[C@H](CO)[C@H](c3ccc(C#Cc4cccnc4)cc3)[C@@H]2C1	none (no result: FGF22 binding, dFosB act-1)
C[C@H](NC(=O)C[C@H]1CC[C@@H]2[C@H](COC[C@@H](O)CN2C(=O)Nc2cc(Cl)cc(Cl)c2)O1)c1ccccc1	none (no result: dFosB act-1)
COc1ccccc1NC(=O)c1sc2ncn(CC(=O)Nc3ccccc3)c(=O)c2c1C	dFosB act-1 49 | dFosB act-2 inactive
COc1ccccc1-c1cnc2c(c1)C(=O)N([C@H](C)CO)C[C@@H](C)[C@H](CN(C)C(=O)c1ccncc1)O2	none (no result: dFosB act-1)
CC1=Nc2ccccc2/C1=C/c1c(N)n2c(S(=O)(=O)C(C)C)nsc2nc1=O	none (no result: FGF22 binding)
CCC(=O)N1CC2(C1)[C@H](c1ccc(-c3ccccc3)cc1)[C@@H](CO)N2C(C)=O	none (no result: dFosB act-1)
COc1ccc(Br)cc1-c1noc(-c2ccccc2)n1	dFosB act-1 27 (no result: CFTR F508del cor, S100A4 MyoIIA, FGF22 binding) | dFosB act-2 inconclusive
Cc1ccc(Nc2nc(N)c3ccccc3n2)cc1C	dFosB act-1 42 (no result: FGF22 binding) | dFosB act-2 inactive
CCCNC(=O)C1CC(=O)N(c2ccc(OCC)cc2)C1 (configuration not stated)	none
CC(=O)N1CCN(C2=Nc3cccc4cccc2c34)CC1	dFosB act-1 17 (no result: CFTR F508del cor, S100A4 MyoIIA, FGF22 binding) | dFosB act-2 inactive
O=C(CSc1nnc(-c2ccncc2)n1Cc1ccco1)Nc1nc(-c2ccccc2)cs1	dFosB act-1 33 (no result: CFTR F508del cor, S100A4 MyoIIA, FGF22 binding) | dFosB act-2 inactive
Cc1ccc(-n2c(O)c(C=NCc3ccccn3)c3ccccc3c2=O)cc1	dFosB act-1 26 | dFosB act-2 inactive
COc1ccc(NC(=O)Nc2ccc3c(c2)C(=O)N([C@H](C)CO)C[C@@H](C)[C@@H](CN(C)C(=O)Nc2ccc(F)cc2)O3)cc1	none (no result: FGF22 binding, dFosB act-1)
COC(=O)c1ccc(CSc2nc3sc(C(=O)O)c(C)c3c(=O)[nH]2)cc1	none (no result: dFosB act-1)
Cc1cccc(C)c1NC(=O)c1cc2c(=O)c3ccccc3oc2nc1C(F)(F)F	dFosB act-1 50 (no result: CFTR F508del cor, S100A4 MyoIIA, FGF22 binding) | dFosB act-2 inactive
C[C@H](CO)N1C[C@H](C)[C@@H](CN(C)S(=O)(=O)c2ccc(Cl)cc2)Oc2c(NS(=O)(=O)c3cn(C)cn3)cccc2C1=O	none (no result: dFosB act-1)
Nc1nonc1-n1nnc(C(=O)N/N=C/c2ccc3c(c2)OCO3)c1CSc1ccccc1	dFosB act-1 36 | dFosB act-2 inactive
COc1ccccc1CNC(=O)C[C@@H]1C[C@@H]2c3cc(NC(=O)NC4CCCC4)ccc3O[C@@H]2[C@H](CO)O1	none (no result: dFosB act-1)
C[C@@H]1CN([C@@H](C)CO)C(=O)Cc2cc(NC(=O)C3CC3)ccc2O[C@@H]1CN(C)Cc1ccc(Oc2ccccc2)cc1	none (no result: dFosB act-1)
COc1ccccc1C#Cc1ccc2c(c1)O[C@@H](CN(C)C)[C@H](C)CN([C@@H](C)CO)S2(=O)=O	none (no result: dFosB act-1)
O=C1Nc2cc(Cl)c(Cl)cc2N(O)N1c1cccc(Cl)c1	none (no result: CFTR F508del cor, S100A4 MyoIIA, FGF22 binding)
CC(C)(O)C#Cc1cccc(-c2nc(C(=O)N3CCN(Cc4ccccc4)CC3)cc3c2[C@@H](CCO)N(S(=O)C(C)(C)C)C3)c1 (some centres not stated)	none (no result: CFTR F508del cor, dFosB act-1)
O=C(COC(=O)c1ccccc1NC(=O)c1ccco1)NCc1ccc2c(c1)OCO2	dFosB act-1 30 (no result: CFTR F508del cor, S100A4 MyoIIA, FGF22 binding) | dFosB act-2 inactive
CC(=O)c1cccc(NC(=O)c2cc(-c3ccc(F)cc3)on2)c1	dFosB act-1 25 | dFosB act-2 inactive
CCOC(=O)C1=CN(Cc2cccc(Br)c2)S(=O)(=O)N(C)C1C (configuration not stated)	none
CCCOc1ccc(-c2c(C(=O)N/N=C/c3ccccc3)nnn2-c2nonc2N)cc1	dFosB act-1 30 | dFosB act-2 inactive
O=C(Nc1ccc(Cl)cc1)N[C@@H]1CC[C@H](CCNC(=O)c2ccccc2F)O[C@H]1CO	S100A4 MyoIIA inconclusive (no result: dFosB act-1)
O=C1CN(S(=O)(=O)c2ccccc2)C[C@@H]2[C@@H](c3ccc(C#CCc4ccccc4)cc3)[C@@H](CO)N12	none (no result: FGF22 binding, dFosB act-1)
COc1ccccc1/C=N/NC(=O)c1cccc2ccccc12	dFosB act-1 37 | dFosB act-2 inactive
CCCOc1ccc(/C=C/C(=O)O)cc1OC	none
C#CCOCCOCCOCCNc1nc(N2CCN(C(=O)[C@H](CCCCN)n3cc([C@@H](N)C(C)CC)nn3)CC2)nc(N2CCN(C(=O)[C@H](CCCCN)n3cc([C@@H](N)CC(C)C)nn3)CC2)n1 (some centres not stated)	dFosB act-1 28 | dFosB act-2 inconclusive
Cc1cc(Nc2ccc(C)c(C)c2)c2ccccc2n1	none
COCC#Cc1ccc2c(c1)O[C@H](CN(C)Cc1ccncc1)[C@@H](C)CN([C@@H](C)CO)S2(=O)=O	none (no result: dFosB act-1)
CCN(CC)S(=O)(=O)c1ccc(C(=O)NNC(=O)c2cccs2)cc1	none (no result: CFTR F508del cor, S100A4 MyoIIA, FGF22 binding)
C#CCOCCOCCOCCNc1nc(N2CCN(C(=O)[C@H](Cc3ccc(O)cc3)n3cc([C@@H](N)C(C)CC)nn3)CC2)nc(N2CCN(C(=O)[C@H](Cc3cc4ccccc4[nH]3)n3cc([C@@H](N)C(C)CC)nn3)CC2)n1 (some centres not stated)	dFosB act-1 40 (no result: CFTR F508del cor, S100A4 MyoIIA, FGF22 binding) | dFosB act-2 inactive
O=C(N/N=C/c1cccc2ccccc12)c1cc2ccccc2o1	dFosB act-1 20 | dFosB act-2 inactive
Cc1c(-c2cc(Br)ccc2O)nc2cc3c(cc2c1C)OCO3	dFosB act-1 24 | dFosB act-2 inactive
COc1ccc(/C=N\NC(=O)c2cc(OCC(F)(F)F)ccc2OCC(F)(F)F)cc1	dFosB act-1 18 (no result: CFTR F508del cor, S100A4 MyoIIA, FGF22 binding) | dFosB act-2 inactive
Cc1sc2ncnc(N3CCC(C(=O)Nc4nc(-c5ccc(F)cc5)cs4)CC3)c2c1C	dFosB act-1 18 | dFosB act-2 inactive
CC(C)C[C@@H]1NC(=O)[C@H]2C[C@@H](C(=O)NCCCCCN)[C@@H](c3cccc(OCCO)c3)N2C1=O	none (no result: dFosB act-1)
Cn1c(=O)c2ncn(CC(=O)Nc3nc(-c4ccc(Cl)cc4)cs3)c2n(C)c1=O	dFosB act-1 24 | dFosB act-2 inactive
Cc1cc2oc(C(=O)Nc3ccc(S(=O)(=O)Nc4nccs4)cc3)cc(=O)c2cc1Cl	dFosB act-1 37 (no result: CFTR F508del cor, S100A4 MyoIIA, FGF22 binding) | dFosB act-2 inactive
N#C/C(=C(/O)c1ccc(Cl)c([N+](=O)[O-])c1)c1nc2ccccc2[nH]1	S100A4 MyoIIA inconclusive, dFosB act-1 42 | dFosB act-2 inactive
